KLK7 zymogen act – activates the human kallikrein-7 zymogen; purified proKLK7, EDANS-DABCYL substrate fluorescence; 100% is mature enzyme control, 0% vehicle; activation, % at 7 µM; 370,000 compounds, 0.9% hits;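 active = activation above the mean of all tested compounds plus 3 SD, computed per campaign excluding outliers beyond control limits, cut at about 13% in these data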
NRP1-CendR mod – NRP-1/CendR interaction modulation | O14786 | FAM-RPARPAR peptide binding to NRP-1, fluorescence polarization | inhibition, % at 25 µM | 360,000 compounds, 0.85% hits | AID 602438;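 active = inhibition or corrected inhibition above about 18%, plus a signal ratio from 0.5 to 1.5, limit read from the data, passing the limit was not always enough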
Tn6 DDE FP – DD(E)-Tn6 binding inhibition, primary FP screen | Fibrin DD(E) TRITC-Tn6 fluorescence polarization displacement | inhibition, % at 8.3 µM | 370,000 compounds, 0.21% hits | AID 720509;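 active = inhibition above a per-campaign cutoff: mean of compounds within control limits plus 3 SD, cut at about 15% in these data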;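 note: 0% = median of all compound wells on the plate and 100% = blocking peptide control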
PLC-beta3 inh – blocks human PLC-beta3 enzyme activity; Purified PLC-beta3, fluorogenic substrate, fluorescence; 370,000 compounds, 0.18% hits; inhibition, % at 12.2 µM; Q01970; AID 720704;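 note: 0% = median of compound wells on plate and 100% = full blocker control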
PLC-gamma1 inh – PLC-gamma1 (human) inhibition, primary screen | inhibition, % at 12.2 µM | P19174 | purified PLC-gamma1, fluorogenic substrate, fluorescence | 370,000 compounds, 0.84% hits; in the data active = inhibition above about 9.5%
Tn7 DDE FP – inhibitors of Tn7 peptide binding to human fibrin DD(E); P02675; FP displacement of FITC-Tn7 peptide from fibrin DD(E); 0% = median of compound wells per plate; inhibition, % at 8.3 µM; 370,000 compounds, 0.13% hits;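 active = inhibition above the mean of compounds falling within the control limits plus 3 SD of them, cut at about 14% in these data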;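 note: 0% = plate median of compound wells and 100% = 10 µM Aha-Tn7 peptide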
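Assay system: human fibrin DD(E). Input: DD(E) 2 µM final. Medium: Tris buffer with calcium and detergent, pH 7.8. Compound dosing: single point at 8.3 µM. Timing: 10 min plus 3 h, room temperature. Technique: fluorescence polarization of the labelled Tn7 tracer. Read-out: percent inhibition. Replicates: singlicate testing.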
PLCgamma1 ctr – inhibits human PLC-gamma1 in PLC-beta3 counter-screen; shares compounds with PLC-gamma1 inh; purified PLC-gamma1, fluorogenic substrate, fluorescence; inhibition, % at 12.3 µM; 3,300 compounds, 3.1% hits; in the data active = inhibition above about 9.5%
PLCbeta3 conf – confirmation of human PLC-beta3 inhibitors; shares compounds with PLC-gamma1 inh; purified PLC-beta3, fluorogenic substrate fluorescence; inhibition, % at 12.3 µM; 3,300 compounds, 1% hits; AID 743261
* hit, by the source's call; nt = not tested or not shown; ! = not confirmed by another sample. Hits are enriched below; roughly 3% of the tested compounds scored in any of these assays. Cut-off read from the data, not from the text of the source, unless noted: active = inhibition above about 11%; inactive = the rest.

SMILES	KLK7 zymogen act	NRP1-CendR mod	Tn6 DDE FP	PLC-beta3 inh	PLC-gamma1 inh	Tn7 DDE FP	PLCgamma1 ctr	PLCbeta3 conf
CC(=O)OC12CCCN(C1)/C(=C/c1cccc(N(C)C)c1)C2 (configuration not stated)	1	nt	4	-20	-16	-1	nt	nt
CCN(CC)C(=O)Oc1ccc(Br)cc1C(=O)Nc1ccc(F)cc1F	0	-8	2	1	9.7*	-4	0	-6
CCC(CC)c1nnc(NC(=O)c2cc(C(=O)OC)cc([N+](=O)[O-])c2)s1	0	-2	3	0	12*	-3	-4	-2
COc1c(F)c(F)cc2c(=O)c(C(=O)O)cn(C3CC3)c12	0	3	1	0	-3	9	nt	nt
CC1(c2ccc3noc(-c4ccccc4)c3c2)OCCO1	0	-4	2	-9	-7	-4	nt	nt
COc1ccccc1C(=O)N1CC(=O)Nc2ccc(F)cc2C1c1ccccc1 (configuration not stated)	0	1	-1	3	9.6*	2	-10	-2
O=c1[nH]nc(Cc2ccc(Cl)cc2Cl)c2ccccc12	1	7	-1	1	-2	-4	nt	nt
COc1ccccc1CCn1cnc(-c2cccc(F)c2)c1CC(C)C	0	nt	4	3	1	-1	nt	nt
COC(=O)CSC1=C(C#N)C(=O)NC2(CCCCC2)S1	0	7	-8	9	16*	-4	-6	-7
COc1ccc(CN(CCN2CCOCC2)C(=O)c2ccc(F)cc2F)cc1OC	1	nt	0	1	-3	6	nt	nt
CCN(CC)C(=O)Cn1cc(C(=O)C(=O)N2CCN(C)CC2)c2ccccc21	-1	-2	-3	-4	-1	-6	nt	nt
Cc1cccc(S(=O)(=O)NC(=O)C2(C)CCN2C(=O)Cc2cc(F)ccc2F)c1 (configuration not stated)	0	-2	6	-2	3	0	nt	nt
Cc1ccc2nc3n(c(=O)c2c1)-c1ccccc1C(=O)NC3Cc1ccc(O)cc1 (configuration not stated)	0	nt	-6	5	10*	-8	-6	-7
O=C(Nc1ccc(F)cc1)OCc1cn(Cc2c(F)cccc2F)nn1	0	nt	4	-3	-1	-2	nt	nt
COc1ccnc2c1c(=O)n(Cc1ccc(Cl)cc1Cl)c(=O)n2C	0	1	4	-4	9.8*	1	-14	-9
O=C(Nc1ccc(F)cc1)OCc1cn(Cc2cccc(Cl)c2)nn1	1	nt	1	-4	0	9	nt	nt
COc1ccccc1N1C(=O)C2C(C(=O)c3ccccc3)=NN(c3ccc(C)cc3)C2C1=O (configuration not stated)	-1	-14	3	-55	-46	9	nt	nt
S=C(NCc1ccco1)Nc1cc(-c2ccccc2)[nH]n1	0	-12	1	-6	9.6*	-1	-5	-5
CCOc1ccc(N(CC(=O)NCCc2ccccc2)C(=O)c2csnn2)cc1	1	16	4	-6	11*	3	3	0
CNc1ccccc1	0	-3	7	-2	-3	0	nt	nt
O=C1c2ccccc2NC(c2ccccc2)N1NS(=O)(=O)c1ccccc1 (configuration not stated)	2	-3	1	-11	-10	1	nt	nt
COc1ccc(CCN(C)C2CCCN(C(=O)CCC(F)(F)F)C2)cc1OC (configuration not stated)	0	19	8	-8	9.6*	-1	-1	-3
COC(=O)c1ccccc1NC(=O)CN(c1ccc(OC)cc1)S(C)(=O)=O	0	-7	5	14*	4	-4	-4	-1
COc1ccc(CN2CCC(CNC(=O)Nc3ccc(Cl)cc3)CC2)cc1	-1	nt	5	1	2	1	nt	nt
CCOC(=O)Cc1csc(NC(=O)COc2ccccc2)n1	0	23	1	6	11*	-11	-4	0
SMILES	KLK7 zymogen act	NRP1-CendR mod	Tn6 DDE FP	PLC-beta3 inh	PLC-gamma1 inh	Tn7 DDE FP	PLCgamma1 ctr	PLCbeta3 conf
COc1ccc(-c2cc(C(F)(F)F)c3c(N)c(C(=O)NCCSC)sc3n2)cc1	-12	-38	3	-481	-433	-9	nt	nt
Cc1ccc([N+](=O)[O-])cc1-c1[nH]c(-c2ccc(O)c(O)c2)nc1-c1ccccc1	0	-2	6	7	9.7*	3	4	7
CC1=C(C(=O)OC(C)C)C(c2cccc([N+](=O)[O-])c2)n2c(cc(=O)[nH]c2=S)N1 (configuration not stated)	0	-15	4	3	9.7*	-5	-2	0
COC(=O)c1cccc(NC(=O)C(C)N2C(=O)c3ccccc3C2=O)c1 (configuration not stated)	0	7	-1	6	10*	5	-3	1
CN1CCN(c2nc3c(c(=O)[nH]c(=O)n3C)n2CC(N)=O)CC1	0	-12	2	8	14*	-4	-5	-2
Cc1ccc(N(CC(N)=O)C2SC(=O)N(Cc3ccccc3)C2=O)cc1 (configuration not stated)	1	-1	8	9	9.6*	-4	-6	2
O=C(Nc1ccc(Br)cc1)C1CCCN1S(=O)(=O)c1cccs1 (configuration not stated)	0	-6	7	2	9.8*	0	-6	-4
COC(=O)[C@]12C[C@H](CC(=O)N3CCCCC3)C(=O)N(Cc3ccccc3)C1=C[C@H](COCc1ccccc1)O[C@@H]2C	1	nt	0	1	-1	2	nt	nt
COc1cccc(N2CCN(CC(=O)NCc3ccccc3C)CC2)c1	-1	nt	2	-2	-1	-1	nt	nt
O=C(c1ccc(Cl)cc1)N1CCCOC1	0	-21	-10	13*	16*	-3	4	2
CN=C1SC(CC(=O)NCCc2ccc(OC)c(OC)c2)C(=O)N1C (configuration not stated)	0	8	2	13*!	11*!	-6	9.5*	6
COc1ccc(-c2nnc(SCC(=O)N/N=C/c3ccccc3C(=O)O)n2-c2ccccc2)cc1	0	13	1	3	14*	-3	-1	-2
O=C(Cn1c(=O)oc2cc(S(=O)(=O)N3CCc4ccccc43)ccc21)NC1CCCC1	0	-2	2	2	0	6	nt	nt
CCN=C1SC(CC(=O)NCCc2ccc(OC)c(OC)c2)C(=O)N1CC (configuration not stated)	0	8	11	2	-3	-4	nt	nt
Cc1ccccc1NC(=O)C(C)Sc1nnc(CN2CCCC2)n1Cc1ccccc1 (configuration not stated)	0	-10	5	0	10*	-5	-5	-2
O=C(NCCO)[C@H](Cc1ccccc1)NC1(C(=O)NCCc2c[nH]c3ccccc23)CCCCC1	nt	nt	5	1	1	2	nt	nt

Source: PubChem (several laboratories)
